For 13 compounds, IC50 and Ratio IC50 results are on record in ChEMBL document CHEMBL4732065 (Eur J Med Chem, 2021).

In the first experiment the target is T1, Cytochrome P450 1B1 (Homo sapiens, UniProt Q16678).
T1 sequence (Q16678 whole entry): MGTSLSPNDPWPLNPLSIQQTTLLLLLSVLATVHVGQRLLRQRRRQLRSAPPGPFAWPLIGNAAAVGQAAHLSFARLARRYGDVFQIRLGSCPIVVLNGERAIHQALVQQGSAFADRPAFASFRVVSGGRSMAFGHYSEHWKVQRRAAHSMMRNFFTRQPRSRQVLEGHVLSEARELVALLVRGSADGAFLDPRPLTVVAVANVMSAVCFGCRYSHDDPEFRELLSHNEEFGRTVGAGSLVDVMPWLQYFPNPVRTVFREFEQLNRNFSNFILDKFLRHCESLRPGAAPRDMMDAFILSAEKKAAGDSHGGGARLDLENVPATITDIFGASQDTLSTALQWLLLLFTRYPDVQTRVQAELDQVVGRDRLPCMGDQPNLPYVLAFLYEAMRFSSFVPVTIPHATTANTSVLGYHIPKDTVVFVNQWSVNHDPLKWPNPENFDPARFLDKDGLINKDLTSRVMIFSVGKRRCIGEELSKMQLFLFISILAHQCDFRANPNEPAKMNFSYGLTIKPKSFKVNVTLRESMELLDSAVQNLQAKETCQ
Kind of experiment: Inhibition of recombinant human CYP1B1 using 7-ethoxyresorufin as substrate after 35 mins in presence of NADP+ by EROD assay. An outline of the steps:
(§1)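 Recombinant human CYP1 Supersomes co-expressing P450 reductase; 20 fmol CYP1B1, 10 fmol CYP1A1 or 60 fmol CYP1A2 per well. Incubated at 37 °C (1B1 35 min, 1A1 15 min, 1A2 50 min).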
Usually IC50 stands for the midpoint of a concentration-inhibition curve. Take `COc1ccc(OC)c2c1c(OC)cc1c(=O)cc(-c3cc(Cl)cc(N4CCN(C)CC4)c3)oc12`: the 50% inhibitory concentration (IC50) turned out to be 0.519 µM.
The same measure, in the same setting: for `COc1ccc(OC)c2c1c(OC)cc1c(=O)cc(-c3ccc4[nH]cnc4c3)oc12` the value was 0.0156 µM; for `COc1ccc(OC)c2c1c(OC)cc1c(=O)cc(-c3cc4ccccc4o3)oc12`, 0.00087 µM.
Same read-out and setting: for `COc1ccc(OC)c2c1c(OC)cc1c(=O)cc(-c3ccccn3)oc12` the value was 0.0006 µM; for `COc1ccc(OC)c2c1c(OC)cc1c(=O)cc(-c3cccc(C)n3)oc12`, 0.0012 µM.
Still for that read-out and setting: with `COc1ccc(OC)c2c1c(OC)cc1c(=O)cc(-c3cccnc3N)oc12` the figure was 0.175 µM; with `COc1ccc(OC)c2c1c(OC)cc1c(=O)cc(-c3ccncc3)oc12`, 0.0012 µM.
Regarding `COc1ccc(OC)c2c1c(OC)cc1c(=O)cc(-c3ccnc(N)c3)oc12`, the IC50 was 0.0206 µM.
On the same count and under the same terms, for `COc1ccc(OC)c2c1c(OC)cc1c(=O)cc(-c3ccc4ncccc4c3)oc12` the value was 0.0018 µM; for `COc1ccc(OC)c2c1c(OC)cc1c(=O)cc(-c3ccnc(F)c3)oc12`, 0.00093 µM; for `COc1ccc(OC)c2c1c(OC)cc1c(=O)cc(-c3ccnnc3)oc12`, 0.002 µM.
Consider `COc1ccc(OC)c2c1c(OC)cc1c(=O)cc(-c3cccc(N4CCOCC4)c3)oc12`, for which the half-inhibitory concentration (IC50) stood at 0.0149 µM.
Still for that read-out and setting: for `COc1ccc(OC)c2c1c(OC)cc1c(=O)cc(-c3ccnc(Cl)c3)oc12` the value was 0.0011 µM.

The target of a further experiment is T2, Cytochrome P450 1A1 (Homo sapiens, UniProt P04798).
T2 sequence (P04798 whole entry): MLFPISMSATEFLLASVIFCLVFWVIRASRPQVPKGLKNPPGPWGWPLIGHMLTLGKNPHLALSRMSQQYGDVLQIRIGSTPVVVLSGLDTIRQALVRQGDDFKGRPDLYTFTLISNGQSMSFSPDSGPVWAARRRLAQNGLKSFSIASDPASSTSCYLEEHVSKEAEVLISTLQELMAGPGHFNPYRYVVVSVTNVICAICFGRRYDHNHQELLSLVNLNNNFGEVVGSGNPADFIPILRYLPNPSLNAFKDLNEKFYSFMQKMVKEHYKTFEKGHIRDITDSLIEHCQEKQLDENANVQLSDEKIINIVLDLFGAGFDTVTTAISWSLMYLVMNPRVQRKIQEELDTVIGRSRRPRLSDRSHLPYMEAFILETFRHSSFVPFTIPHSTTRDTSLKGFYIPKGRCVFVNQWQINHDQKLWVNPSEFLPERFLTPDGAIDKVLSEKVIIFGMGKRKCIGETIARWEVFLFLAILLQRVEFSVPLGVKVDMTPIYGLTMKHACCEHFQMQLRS
The experiment is described as follows: Inhibition of recombinant human CYP1A1 using 7-ethoxyresorufin as substrate after 15 mins in presence of NADP+ by EROD assay. Type of experiment: ADME. In a few lines:
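Recombinant human CYP1 Supersomes co-expressing P450 reductase; 20 fmol CYP1B1, 10 fmol CYP1A1 or 60 fmol CYP1A2 per well. Incubated at 37 °C (1B1 35 min, 1A1 15 min, 1A2 50 min). Stopped with cold methanol; fluorescence read at 544/590 nm; triplicates.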
On to `COc1ccc(OC)c2c1c(OC)cc1c(=O)cc(-c3cc(Cl)cc(N4CCN(C)CC4)c3)oc12`, for which the IC50 is more than 1 µM.
With `COc1ccc(OC)c2c1c(OC)cc1c(=O)cc(-c3ccc4[nH]cnc4c3)oc12`, the IC50 is 0.0424 µM.
Same read-out and setting: for `COc1ccc(OC)c2c1c(OC)cc1c(=O)cc(-c3cc4ccccc4o3)oc12` the value was 0.0101 µM.
On the same count and under the same terms, with `COc1ccc(OC)c2c1c(OC)cc1c(=O)cc(-c3ccccn3)oc12` the figure was 0.0054 µM; with `COc1ccc(OC)c2c1c(OC)cc1c(=O)cc(-c3cccc(C)n3)oc12`, 0.0199 µM; with `COc1ccc(OC)c2c1c(OC)cc1c(=O)cc(-c3cccnc3N)oc12`, 0.137 µM.
For the compound `COc1ccc(OC)c2c1c(OC)cc1c(=O)cc(-c3ccncc3)oc12`, the half-maximal inhibitory concentration (IC50) is 0.0404 µM.
As for `COc1ccc(OC)c2c1c(OC)cc1c(=O)cc(-c3ccnc(N)c3)oc12`, the half-maximal inhibitory concentration (IC50) was 0.0153 µM.
The same measure, in the same setting: for `COc1ccc(OC)c2c1c(OC)cc1c(=O)cc(-c3ccc4ncccc4c3)oc12` the value was 0.0209 µM; for `COc1ccc(OC)c2c1c(OC)cc1c(=O)cc(-c3ccnc(F)c3)oc12`, 0.0389 µM; for `COc1ccc(OC)c2c1c(OC)cc1c(=O)cc(-c3ccnnc3)oc12`, 0.126 µM.
For `COc1ccc(OC)c2c1c(OC)cc1c(=O)cc(-c3cccc(N4CCOCC4)c3)oc12`, the half-maximal inhibitory concentration (IC50) is 0.133 µM.
Same read-out and setting: with `COc1ccc(OC)c2c1c(OC)cc1c(=O)cc(-c3ccnc(Cl)c3)oc12` the figure was 0.0916 µM.

For another experiment, the target named is T3, Cytochrome P450 1A2 (Homo sapiens, UniProt P05177).
T3 sequence (P05177 whole entry): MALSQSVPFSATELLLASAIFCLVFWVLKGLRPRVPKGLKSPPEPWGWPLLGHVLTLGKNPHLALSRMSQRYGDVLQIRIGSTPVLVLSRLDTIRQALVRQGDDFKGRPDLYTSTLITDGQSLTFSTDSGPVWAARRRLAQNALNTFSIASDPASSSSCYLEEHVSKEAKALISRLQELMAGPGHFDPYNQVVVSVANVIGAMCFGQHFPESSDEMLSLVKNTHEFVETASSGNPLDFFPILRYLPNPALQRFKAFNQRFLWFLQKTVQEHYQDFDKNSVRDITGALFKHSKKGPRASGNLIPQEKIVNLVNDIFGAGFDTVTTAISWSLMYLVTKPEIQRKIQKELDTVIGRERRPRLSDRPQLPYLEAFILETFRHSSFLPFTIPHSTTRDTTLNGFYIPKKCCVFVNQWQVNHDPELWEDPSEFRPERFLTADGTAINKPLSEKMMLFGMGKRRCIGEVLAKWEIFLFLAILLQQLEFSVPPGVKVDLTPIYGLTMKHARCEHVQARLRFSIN
Kind of experiment: Inhibition of recombinant human CYP1A2 using 7-ethoxyresorufin as substrate after 50 mins in presence of NADP+ by EROD assay. In kind it is ADME. In a few lines: as §1
Take `COc1ccc(OC)c2c1c(OC)cc1c(=O)cc(-c3cc(Cl)cc(N4CCN(C)CC4)c3)oc12`: the concentration for half-maximal inhibition (IC50) was more than 1 µM.
Same read-out and setting: for `COc1ccc(OC)c2c1c(OC)cc1c(=O)cc(-c3ccc4[nH]cnc4c3)oc12` the value was more than 1 µM; for `COc1ccc(OC)c2c1c(OC)cc1c(=O)cc(-c3cc4ccccc4o3)oc12`, more than 1 µM.
The same measure, in the same setting: for `COc1ccc(OC)c2c1c(OC)cc1c(=O)cc(-c3ccccn3)oc12` the value was 0.108 µM.
The same measure, in the same setting: for `COc1ccc(OC)c2c1c(OC)cc1c(=O)cc(-c3cccc(C)n3)oc12` the value was 0.148 µM; for `COc1ccc(OC)c2c1c(OC)cc1c(=O)cc(-c3cccnc3N)oc12`, more than 1 µM; for `COc1ccc(OC)c2c1c(OC)cc1c(=O)cc(-c3ccncc3)oc12`, 0.2 µM.
In the case of `COc1ccc(OC)c2c1c(OC)cc1c(=O)cc(-c3ccnc(N)c3)oc12`, the 50% inhibitory concentration (IC50) was more than 1 µM.
The same measure, in the same setting: with `COc1ccc(OC)c2c1c(OC)cc1c(=O)cc(-c3ccc4ncccc4c3)oc12` the figure was more than 1 µM; with `COc1ccc(OC)c2c1c(OC)cc1c(=O)cc(-c3ccnc(F)c3)oc12`, 0.518 µM; with `COc1ccc(OC)c2c1c(OC)cc1c(=O)cc(-c3ccnnc3)oc12`, more than 1 µM.
Same read-out and setting: with `COc1ccc(OC)c2c1c(OC)cc1c(=O)cc(-c3cccc(N4CCOCC4)c3)oc12` the figure was more than 1 µM; with `COc1ccc(OC)c2c1c(OC)cc1c(=O)cc(-c3ccnc(Cl)c3)oc12`, more than 1 µM.

The species entered for a further experiment is Homo sapiens. The experiment is described as follows: Selectivity index, ratio of IC50 for recombinant human CYP1A1 to IC50 for recombinant human CYP1B1.
On to `COc1ccc(OC)c2c1c(OC)cc1c(=O)cc(-c3cc(Cl)cc(N4CCN(C)CC4)c3)oc12`, for which the Ratio IC50 is more than 1.9.
Same read-out and setting: with `COc1ccc(OC)c2c1c(OC)cc1c(=O)cc(-c3ccc4[nH]cnc4c3)oc12` the figure was 2.7.
In the case of `COc1ccc(OC)c2c1c(OC)cc1c(=O)cc(-c3cc4ccccc4o3)oc12`, the Ratio IC50 was 11.6.
In the case of `COc1ccc(OC)c2c1c(OC)cc1c(=O)cc(-c3ccccn3)oc12`, the Ratio IC50 was determined as 9.
`COc1ccc(OC)c2c1c(OC)cc1c(=O)cc(-c3cccc(C)n3)oc12`: the Ratio IC50 worked out at 16.6.
Regarding `COc1ccc(OC)c2c1c(OC)cc1c(=O)cc(-c3cccnc3N)oc12`, the Ratio IC50 stood at 0.8.
With `COc1ccc(OC)c2c1c(OC)cc1c(=O)cc(-c3ccncc3)oc12`, the Ratio IC50 is 33.7.
`COc1ccc(OC)c2c1c(OC)cc1c(=O)cc(-c3ccnc(N)c3)oc12`: the Ratio IC50 was 0.7.
Take `COc1ccc(OC)c2c1c(OC)cc1c(=O)cc(-c3ccc4ncccc4c3)oc12`: the Ratio IC50 stood at 11.6.
On to `COc1ccc(OC)c2c1c(OC)cc1c(=O)cc(-c3ccnc(F)c3)oc12`, for which the Ratio IC50 is 41.8.
Turning to `COc1ccc(OC)c2c1c(OC)cc1c(=O)cc(-c3ccnnc3)oc12`, the Ratio IC50 is 62.9.
In the case of `COc1ccc(OC)c2c1c(OC)cc1c(=O)cc(-c3cccc(N4CCOCC4)c3)oc12`, the Ratio IC50 came out at 8.9.
For `COc1ccc(OC)c2c1c(OC)cc1c(=O)cc(-c3ccnc(Cl)c3)oc12`, the Ratio IC50 was 83.3.

For a further experiment, the species on record is Homo sapiens. Kind of experiment: Selectivity index, ratio of IC50 for recombinant human CYP1A2 to IC50 for recombinant human CYP1B1.
Consider `COc1ccc(OC)c2c1c(OC)cc1c(=O)cc(-c3cc(Cl)cc(N4CCN(C)CC4)c3)oc12`, for which the Ratio IC50 was more than 1.9.
With `COc1ccc(OC)c2c1c(OC)cc1c(=O)cc(-c3ccc4[nH]cnc4c3)oc12`, the Ratio IC50 was more than 64.1.
On the same count and under the same terms, for `COc1ccc(OC)c2c1c(OC)cc1c(=O)cc(-c3cc4ccccc4o3)oc12` the value was more than 1150; for `COc1ccc(OC)c2c1c(OC)cc1c(=O)cc(-c3ccccn3)oc12`, 179; for `COc1ccc(OC)c2c1c(OC)cc1c(=O)cc(-c3cccc(C)n3)oc12`, 124.
Regarding `COc1ccc(OC)c2c1c(OC)cc1c(=O)cc(-c3cccnc3N)oc12`, the Ratio IC50 is more than 5.7.
On the same count and under the same terms, with `COc1ccc(OC)c2c1c(OC)cc1c(=O)cc(-c3ccncc3)oc12` the figure was 166.
In the case of `COc1ccc(OC)c2c1c(OC)cc1c(=O)cc(-c3ccnc(N)c3)oc12`, the Ratio IC50 is more than 48.5.
Same read-out and setting: for `COc1ccc(OC)c2c1c(OC)cc1c(=O)cc(-c3ccc4ncccc4c3)oc12` the value was more than 556; for `COc1ccc(OC)c2c1c(OC)cc1c(=O)cc(-c3ccnc(F)c3)oc12`, 557; for `COc1ccc(OC)c2c1c(OC)cc1c(=O)cc(-c3ccnnc3)oc12`, more than 500.
Still for that read-out and setting: for `COc1ccc(OC)c2c1c(OC)cc1c(=O)cc(-c3cccc(N4CCOCC4)c3)oc12` the value was more than 67.1.
The same measure, in the same setting: with `COc1ccc(OC)c2c1c(OC)cc1c(=O)cc(-c3ccnc(Cl)c3)oc12` the figure was more than 909.
